Source: ChEMBL document CHEMBL3272018, “Synthesis of aziridinylallylaminophosphine oxides and sulfides as potential adjuvant cancer chemotherapeutic agents” (J Med Chem, 1976)
Calls of active or inactive are those of the source. No cut-off for these calls is given here.

Experiments:
Rattus norvegicus [1] = experiment: Toxicity in rat allografted with rat Walker 256 cells intramuscularly assessed as change in body weight at 0.95 mg/kg, qd administered for 5 days; format: organism-based; set-up: dose 0.95 mg/kg, route intramuscular; conditions: in vivo, im, 120 h
Summary of the method: (§1)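 Walker 256 carcinoma solid-tumour system in rats (parent line, or the line resistant to cytoxan). Dosing was one injection per day for 5 days. Toxicity was taken as the average net body-weight change of the treated group minus the average net weight change of the untreated tumour-bearing controls, in grams.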

Rattus norvegicus [2] = experiment: Toxicity in rat allografted with rat Walker 256 cells intramuscularly assessed as change in body weight at 0.23 mg/kg, qd administered for 5 days; format: organism-based; set-up: dose 0.23 mg/kg, route intramuscular; conditions: in vivo, im, 120 h; summary of the method: as §1
W256 [3] = experiment: Antitumor activity against rat Walker 256 cells intramuscularly allografted in rat assessed as survival rate at 1 mg/kg, qd administered for 5 days; format: functional, organism-based; set-up: dose 1 mg/kg
Summary of the method: (§2)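 Rats bearing Walker 256 carcinoma as a solid tumor; lines 1-8 use a cytoxan-resistant Walker 256 subline. Dosed once daily for 5 days. Treated (T) and untreated control (C) groups are compared, and the response is given as T/C percentage, reflecting increase in survival time. Host weight change is the average weight change of the test group minus that of the controls, in grams.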

W256 [4] = experiment: Antitumor activity against rat Walker 256 cells intramuscularly allografted in rat assessed as tumor growth inhibition at 1 mg/kg, qd administered for 5 days relative to control; format: functional; conditions: W256, im, 120 h, route intramuscular, read-out: TGI
Summary of the method: (§3)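 Dosed once daily for 5 days. Response is tumor progression in treated (T) versus untreated control (C) animals, expressed as T/C percentage. Host weight change is reported as the average net weight change of the test group minus that of the controls, in grams.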

Rattus norvegicus [5] = experiment: Toxicity in rat allografted with rat Walker 256 cells intramuscularly assessed as change in body weight at 1.9 mg/kg, qd administered for 5 days; format: organism-based; set-up: dose 1.9 mg/kg, route intramuscular; conditions: in vivo, im, 120 h; summary of the method: as §1
[6] = Therapeutic index, ratio of LD50 for rat allografted with rat Walker 256 cells to ED10 for antitumor activity against rat Walker 256 cells intramuscularly allografted in rat; format: cell-based; conditions: read-out: TI
Summary of the method: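 Therapeutic index is LD50/ED10 in the Walker 256 solid tumour system. ED10 is the dose giving a 10% tumour weight reduction, with values extrapolated from dose-response data.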

L1210 [7] = experiment: In vivo antitumor activity against mouse L1210 cells in prognostic scoring system assessed as survival rate at 1.5 mg/kg, qd administered for 15 days; format: functional, organism-based; set-up: dose 1.5 mg/kg
Summary of the method: (§4)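 L1210 leukaemia in mice, run as an ascites tumour system. Injections were once daily for 9 or 15 days, or as a single dose. Response is the increase in survival time, given as T/C %, treated over untreated controls; a larger value means more activity. Weight change is the treated-group mean minus the control-group mean, in grams.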

L1210 [8] = experiment: In vivo antitumor activity against mouse L1210 cells in prognostic scoring system assessed as survival rate at 0.75 mg/kg, qd administered for 15 days; format: functional, organism-based; set-up: dose 0.75 mg/kg; summary of the method: as §4
W256 [9] = experiment: Antitumor activity against rat Walker 256 cells intramuscularly allografted in rat assessed as survival rate at 1.9 mg/kg, qd administered for 5 days; format: functional, organism-based; set-up: dose 1.9 mg/kg; summary of the method: as §2
Rattus norvegicus [10] = experiment: Toxicity in rat allografted with rat Walker 256 cells intramuscularly assessed as change in body weight at 0.47 mg/kg, qd administered for 5 days; format: organism-based; set-up: dose 0.47 mg/kg, route intramuscular; conditions: in vivo, im, 120 h; summary of the method: as §1
Musca domestica [11] = experiment: Toxicity in male house fly assessed as lowest dose required to cause complete sterility administered in sugar; format: organism-based; conditions: in vivo, po
L1210 [12] = experiment: In vivo antitumor activity against mouse L1210 cells in prognostic scoring system assessed as tumor growth inhibition at 0.6 mg/kg administered 9 doses relative to control; format: functional
W256 [13] = experiment: Antitumor activity against rat Walker 256 cells intramuscularly allografted in rat assessed as tumor growth inhibition at 0.95 mg/kg, qd administered for 5 days relative to control; format: functional; conditions: W256, im, 120 h, route intramuscular, read-out: TGI; summary of the method: as §3
L1210 [14] = experiment: In vivo antitumor activity against mouse L1210 cells in prognostic scoring system assessed as […] at 0.37 mg/kg, qd administered for 15 days relative to control; format: functional; conditions: L1210, 360 h, read-out: TGI
Rattus norvegicus [15] = experiment: Toxicity in rat allografted with rat Walker 256 cells intramuscularly assessed as change in body weight at 1 mg/kg, qd administered for 5 days; format: organism-based; set-up: dose 1 mg/kg, route intramuscular; conditions: in vivo, im, 120 h; summary of the method: as §1
L1210 [16] = experiment: In vivo antitumor activity against mouse L1210 cells in prognostic scoring system assessed as survival rate at 3 mg/kg, qd administered for 15 days; format: functional, organism-based; set-up: dose 3 mg/kg; summary of the method: as §4
W256 [17] = experiment: Antitumor activity against rat Walker 256 cells intramuscularly allografted in rat assessed as survival rate at 0.47 mg/kg, qd administered for 5 days; format: functional, organism-based; set-up: dose 0.47 mg/kg; summary of the method: as §2
L1210 [18] = experiment: In vivo antitumor activity against mouse L1210 cells in prognostic scoring system assessed as survival rate at 0.37 mg/kg, qd administered for 15 days; format: functional, organism-based; set-up: dose 0.37 mg/kg; summary of the method: as §4
Musca domestica [19] = experiment: Toxicity in male house fly assessed as lowest dose required to cause complete sterility administered in food; format: organism-based; conditions: in vivo, po
W256 [20] = experiment: Antitumor activity against rat Walker 256 cells intramuscularly allografted in rat assessed as tumor growth inhibition at 0.47 mg/kg, qd administered for 5 days relative to control; format: functional; conditions: W256, im, 120 h, route intramuscular, read-out: TGI; summary of the method: as §3
W256 [21] = experiment: Antitumor activity against rat Walker 256 cells intramuscularly allografted in rat assessed as tumor growth inhibition at 1.9 mg/kg, qd administered for 5 days relative to control; format: functional; conditions: W256, im, 120 h, route intramuscular, read-out: TGI
Summary of the method: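 Walker 256 carcinoma grown as a solid tumour in rats, with one injection daily for 5 days. Response is given as T/C %, the treated-group measure over the untreated-control tumour measure; a smaller value means more activity. Host toxicity is the mean net weight change of treated minus control animals, in grams.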

W256 [22] = experiment: Antitumor activity against rat Walker 256 cells intramuscularly allografted in rat assessed as tumor growth inhibition at 0.23 mg/kg, qd administered for 5 days relative to control; format: functional; conditions: W256, im, 120 h, route intramuscular, read-out: TGI; summary of the method: as §3
W256 [23] = experiment: Antitumor activity against rat Walker 256 cells intramuscularly allografted in rat assessed as survival rate at 0.23 mg/kg, qd administered for 5 days; format: functional, organism-based; set-up: dose 0.23 mg/kg; summary of the method: as §2
L1210 [24] = experiment: In vivo antitumor activity against mouse L1210 cells in prognostic scoring system assessed as tumor growth inhibition at 1.65 mg/kg administered 3 doses relative to control; format: functional
W256 [25] = experiment: Antitumor activity against rat Walker 256 cells intramuscularly allografted in rat assessed as tumor growth inhibition; format: functional; conditions: W256, im; summary of the method: as §3
[26] = Toxicity in rat allografted with rat Walker 256 cells intramuscularly; format: organism-based
W256 [27] = experiment: Antitumor activity against rat Walker 256 cells intramuscularly allografted in rat assessed as survival rate at 0.95 mg/kg, qd administered for 5 days; format: functional, organism-based; set-up: dose 0.95 mg/kg; summary of the method: as §2
Musca domestica [28] = experiment: Toxicity in male house fly at 1% administered in sugar; format: organism-based; conditions: in vivo, po
L1210 [29] = experiment: In vivo antitumor activity against mouse L1210 cells in prognostic scoring system assessed as tumor growth inhibition at 200 mg/kg administered as single dose (reference value: 10.9 g); format: functional; summary of the method: as §4
L1210 [30] = experiment: In vivo antitumor activity against mouse L1210 cells in prognostic scoring system assessed as survival rate at 200 mg/kg administered as single dose; format: functional, organism-based; set-up: dose 200 mg/kg; summary of the method: as §4
L1210 [31] = experiment: In vivo antitumor activity against mouse L1210 cells in prognostic scoring system assessed as tumor growth inhibition at 100 mg/kg administered as single dose (reference value: 10.9 g); format: functional; summary of the method: as §4
L1210 [32] = experiment: In vivo antitumor activity against mouse L1210 cells in prognostic scoring system assessed as survival rate at 100 mg/kg administered as single dose; format: functional, organism-based; set-up: dose 100 mg/kg; summary of the method: as §4
L1210 [33] = experiment: In vivo antitumor activity against mouse L1210 cells in prognostic scoring system assessed as tumor growth inhibition at 400 mg/kg administered as single dose (reference value: 10.9 g); format: functional; summary of the method: as §4
L1210 [34] = experiment: In vivo antitumor activity against mouse L1210 cells in prognostic scoring system assessed as survival rate at 400 mg/kg administered as single dose; format: functional, organism-based; set-up: dose 400 mg/kg; summary of the method: as §4

Q: With C=CCN(CC=C)P(=O)(N1CC1)N1CC1C (stereo not given) as the molecule, how does the Activity (Rattus norvegicus [1]) read?
A: -8 g

Q: And the Activity (Rattus norvegicus [2])?
A: -7 g

Q: What about the Activity (W256 [3]) of the same molecule?
A: Active

Q: What about the inhibition in vivo at 1 mg/kg (W256 [4]) of the same molecule?
A: 2%

Q: And the Activity (Rattus norvegicus [5])?
A: -13 g

Q: What about the selectivity ratio [6] of the same molecule?
A: 13

Q: What about the Activity (L1210 [7]) of the same molecule?
A: Active

Q: What about the Activity (L1210 [8]) of the same molecule?
A: Active

Q: What about the Activity (W256 [9]) of the same molecule?
A: Active

Q: What about the Activity (Rattus norvegicus [10]) of the same molecule?
A: 0 g

Q: What about the Activity (Musca domestica [11]) of the same molecule?
A: 0.25%

Q: And the T/C (L1210 [12])?
A: 189%

Q: What about the inhibition in vivo at 0.95 mg/kg (W256 [13]) of the same molecule?
A: 0%

Q: And the inhibition in vivo at 0.37 mg/kg (L1210 [14])?
A: 117%

Q: And the Activity (Rattus norvegicus [15])?
A: -9 g

Q: What about the Activity (L1210 [16]) of the same molecule?
A: Active

Q: What about the Activity (W256 [17]) of the same molecule?
A: Active

Q: And the Activity (L1210 [18])?
A: Active

Q: And the Activity (Musca domestica [19])?
A: 0.1%

Q: And the inhibition in vivo at 0.47 mg/kg (W256 [20])?
A: 5%

Q: And the inhibition in vivo at 1.9 mg/kg (W256 [21])?
A: 0%

Q: And the inhibition in vivo at 0.23 mg/kg (W256 [22])?
A: 30%

Q: And the Activity (W256 [23])?
A: Active

Q: What about the T/C (L1210 [24]) of the same molecule?
A: 159%

Q: What about the ED10 (W256 [25]) of the same molecule?
A: 0.52 mg/kg

Q: And the LD50 [26]?
A: 7 mg/kg

Q: What about the Activity (W256 [27]) of the same molecule?
A: Active

Q: With C=CCN(c1ccccc1)P(=O)(N1CC1)N1CC1 as the molecule, how does the Activity (Musca domestica [28]) read?
A: Non-toxic

Q: And the Activity (L1210 [29])?
A: 10.5 g

Q: And the Activity (L1210 [30])?
A: Active

Q: And the Activity (L1210 [31])?
A: 10.5 g

Q: What about the LD50 [26] of the same molecule?
A: > 300 mg/kg

Q: And the Activity (L1210 [32])?
A: Active

Q: What about the Activity (L1210 [33]) of the same molecule?
A: 10.5 g

Q: And the Activity (L1210 [34])?
A: Active
